MEKK3 PB1 HTS = MEKK3-MEK5 PB1 interaction, increase or decrease; binding response (% of control), % at 10 µM; bead-based flow cytometry, Alexa488-MEK5 binding to MEKK3; actives lie on both sides; 0 = blocked by unlabeled MEK5, 100 = vehicle; 290,000 compounds, 1.4% hits;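 active means binding response more than 3 SD above or below the average of its plate-row segment, actives on both sides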;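 further: Alexa488 bead fluorescence after subtracting the streptavidin-only scavenger bead signal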
MEKK2wt PB1 HTS = raises or lowers MEK5 binding to wildtype human MEKK2 PB1 domain; binding response (% of control), % at 10 µM; 290,000 compounds, 1.1% hits; bead flow cytometry, Alexa488-MEK5 binding to MEKK2 WT; actives lie on both sides; Q9Y2U5; in the data active means binding response below about 67% or above about 130%
MEKK2 mut-MEK5 = signal of MEK5 binding to mutant human MEKK2 PB1 domain | 290,000 compounds, 0.35% hits | AID 1530 | bead flow cytometry, Alexa488-MEK5 binding to MEKK2 mutant | percent response, % at 10 µM; in the data active means percent response above about 24%, passing the limit was not always enough
GSK3A inh = blocks human GSK-3 alpha kinase; P49840; ADP-Glo luminescence, 60 min; inhibition, % at 10 µM; 320,000 compounds, 0.1% hits; AID 2650;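 active means more than half of replicates show inhibition above 20%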;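 further: GST-tagged GSK-3 alpha with peptide substrate and 25 µM ATP; 0% = DMSO neutral wells and 100% = GW8510 positive control wells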
STK33 kinase inh = blocks human STK33 kinase activity. purified STK33, MBP phosphorylation, ADP-Glo luminescence. AID 2661. Q9BYT3. 320,000 compounds, 0.073% hits. inhibition, % at 10 µM;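 active means inhibition at or above 25%, using the most active replicate where run in duplicate; inactive means inhibition below 25%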
Target sequence (Q9BYT3 whole entry, looked up): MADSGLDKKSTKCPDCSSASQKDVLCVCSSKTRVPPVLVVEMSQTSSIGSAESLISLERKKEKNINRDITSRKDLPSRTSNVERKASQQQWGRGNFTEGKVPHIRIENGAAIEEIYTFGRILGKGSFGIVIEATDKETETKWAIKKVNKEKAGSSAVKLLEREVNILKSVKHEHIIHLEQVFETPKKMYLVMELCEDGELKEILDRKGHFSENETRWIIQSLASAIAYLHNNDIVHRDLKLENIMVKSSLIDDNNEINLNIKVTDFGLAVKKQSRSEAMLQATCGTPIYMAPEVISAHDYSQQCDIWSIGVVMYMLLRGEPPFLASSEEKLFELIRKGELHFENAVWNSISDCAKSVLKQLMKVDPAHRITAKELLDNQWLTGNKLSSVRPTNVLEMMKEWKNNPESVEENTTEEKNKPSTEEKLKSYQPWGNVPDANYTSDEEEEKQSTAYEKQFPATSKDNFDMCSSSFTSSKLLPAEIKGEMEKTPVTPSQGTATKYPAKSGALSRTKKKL
GSK3B inh = inhibitors of human GSK3beta kinase; P49841; GST-GSK3beta kinase, ADP-Glo luminescence, 60 min; stronger effect = lower value; activity score (negative = inhibition), % at 10 µM; 300,000 compounds, 0.038% hits; AID 2097;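 active means more than half of replicate wells score below -50%, meaning over 50% inhibition versus plate controls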;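 further: 0% = median DMSO wells and -100% = median GW8510 positive control wells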
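Test system: GST-tagged human GSK3beta kinase, cell-free; evaluation: activity score scaled between in-plate DMSO and GW8510 controls; measured by: ADP-Glo luminescence; incubation: 60 min reaction, RT; benchmarks: DMSO and 20 µM GW8510; reagent: peptide substrate plus 25 µM ATP (final); medium: Tris/MgCl2 kinase buffer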
MEKK2wt confirm = raises or lowers MEK5 binding to wildtype human MEKK2, retest; shares compounds with MEKK3 PB1 HTS; bead flow cytometry, Alexa488-MEK5 binding to MEKK2 WT; actives lie on both sides; binding response (% of control), % at 10 µM; 5,900 compounds, 2.4% hits; in the data active means binding response below about 16% or above about 210%; inactive means in between
MEKK2mut-MEK5 = signal of MEK5 binding to mutant human MEKK2, retest; shares compounds with MEKK3 PB1 HTS; bead flow cytometry, Alexa488-MEK5 binding to MEKK2 mutant; percent response, % at 10 µM; 5,900 compounds, 2% hits; in the data active means percent response mostly above about 71%, no sharp cut-off; inactive means mostly below about 38%;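 further: higher means compound restores mutant binding toward wildtype level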
MEKK3-MEK5 inh = MEKK3-MEK5 PB1 inhibition, single concentration confirmation; shares compounds with MEKK3 PB1 HTS; bead flow cytometry, Alexa488-MEK5 binding to MEKK3; stronger effect = lower value; binding response (% of control), % at 10 µM; 5,900 compounds, 1.8% hits; AID 1894;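 active means binding response below 72% of control, or above a set upper limit, though filed actives all read lower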;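 further: 100% = DMSO only wells and 0% = binding blocked by excess unlabeled MEK5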
Numbers without * were called inactive; x = no result given; [ ] = another dose, or the depositor's remark. Shown are actives, neighbours in structure and some others; about 2.1% of the full set was active somewhere.

SMILES | MEKK3 PB1 HTS | MEKK2wt PB1 HTS | MEKK2 mut-MEK5 | GSK3A inh | STK33 kinase inh | GSK3B inh | MEKK2wt confirm | MEKK2mut-MEK5 | MEKK3-MEK5 inh
COC(=O)c1cc2c(C)c(C)c3ccccn3c-2c1C(=O)OC | 100 | 100 | 1 | -3 | 0 | 4 | x | x | x
Cc1cccc(C(=O)OCc2cnc(Cl)s2)c1 | 15*[inhibitor] | 25*[inhibitor] | -17 | -2 | 0 | 0 | 104 | 4 | 101
O=c1[nH]ncn2cccc12 | 78*[inhibitor] | 92 | -5 | 10 | 8 | 1 | 99 | 10 | 105
CS(=O)(=O)N1CCN(C(=O)Cc2cccs2)CC1 | 63*[inhibitor] | 79 | -9 | -1 | -2 | 1 | 111 | 13 | 109
COc1cc(C(=O)NCC(c2ccc(F)cc2)N2CCOCC2)ccc1OCc1ccccc1Cl (stereo not given) | x | x | x | 0 | -3 | 2 | x | x | x
CS(=O)(=O)N1CCN(c2ccc(NC(=O)c3ccc(-c4ccc(Cl)cc4)o3)cc2)CC1 | 100 | 98 | 3 | -2 | -1 | 0 | x | x | x
CC(=O)c1cccc(CN2CCCCC2C(=O)Nc2ccc(Oc3ccccc3)nc2)c1 (stereo not given) | 105 | 105 | 5 | -3 | -2 | -1 | x | x | x
FCCCOc1ccc(-c2nccc(-c3ccc(Cl)cc3)n2)cc1 | 77*[inhibitor] | 91 | -15 | -1 | -1 | -1 | 105 | 7 | 106
COc1ccc(-c2noc(CN(C(=O)C(C)(C)C)C(C)C)n2)cc1 | 118 | 114 | 25* | 0 | -1 | 0 | 98 | -3 | 100
COc1cc(C(=O)ONC(=O)c2ccc(OC(F)F)cc2)cc(OC)c1OC | 98 | 98 | 3 | -1 | -1 | 2 | x | x | x
CC(=O)Oc1ccc(C(=O)Cc2ccc3ccccc3n2)c(O)c1C | 135* | 105 | 7 | -1 | -3 | 1 | 110 | 3 | 108
COc1ccc(SC[C@H](CC(C)C)N2CCN(CCc3ccccc3)CCC2=O)cc1 | 106 | 137* | 10 | 7 | 0 | -2 | 124 | 14 | 104
C#CCOCCOCCOCCNc1nc(N2CCN(C(=O)[C@H](CCCCN)n3cc([C@@H](N)CC(C)C)nn3)CC2)nc(N2CCN(C(=O)[C@H](Cc3ccc(O)cc3)n3cc([C@@H](N)CC(C)C)nn3)CC2)n1 | 109 | 151* | 38 | 5 | 0 | -5 | 140 | 20 | 106
CC(C)OC(=O)NC(Nc1ccccc1C(=O)O)(C(F)(F)F)C(F)(F)F | 132* | 134 | 29 | -4 | 3 | 1 | 101 | 1 | 100
CCCOP(=O)(OCCC)C(Nc1cccc(C(F)(F)F)c1)c1ccc(C)cc1 (stereo not given) | 103 | 108 | 7 | -1 | -1 | -3 | x | x | x
OCC[C@H]1C[C@@H](O)[C@H](O)[C@@]2(CCc3ccccc3CO2)O1 | x | x | x | -2 | 1 | x | x | x | x
Cc1cnc(C)c(N(C)NC(=S)Nc2ccccc2)n1 | 106 | 105 | 5 | -1 | -3 | 2 | x | x | x
Cc1nn2c3ccccc3n(C)c2nc1=O | 106 | 102 | 4 | 0 | 1 | 4 | x | x | x
CCCC(=O)Nc1ccccc1Sc1ncnc2scc(-c3ccccc3)c12 | 101 | 98 | -1 | -6 | -1 | 4 | x | x | x
O=C(CNC(=S)NC(=O)c1ccc(F)cc1)c1ccccc1 | 136* | 107 | 2 | -2 | 0 | 0 | 103 | -2 | 101
COc1ccc(C(=O)Nc2ccccc2N2CCN(C(=O)c3ccccc3)CC2)cc1Br | 97 | 91 | 0 | -6 | 0 | -1 | x | x | x
COc1ccccc1NC(=O)c1ccc(SCC(=O)NCc2ccccc2Cl)c([N+](=O)[O-])c1 | 133* | 103 | 0 | 0 | 0 | 2 | 95 | 0 | 103
COc1ccc(CCNc2nc(-c3sc(N)nc3C)cs2)cc1OC | 101 | 102 | -1 | 4 | 0 | 2 | x | x | x
Cc1cccc(-n2[nH]c(C)c(C=Nc3ccc4[nH]c(=O)[nH]c4c3)c2=O)c1 | 129* | 107 | 0 | 4 | -2 | -3 | 123 | 11 | 104
Cc1ccc(C)c(S(=O)(=O)NCc2ccc3c(c2)OCO3)c1 | 99 | 104 | 2 | 1 | 0 | 2 | x | x | x
SMILES | MEKK3 PB1 HTS | MEKK2wt PB1 HTS | MEKK2 mut-MEK5 | GSK3A inh | STK33 kinase inh | GSK3B inh | MEKK2wt confirm | MEKK2mut-MEK5 | MEKK3-MEK5 inh
Cc1c(Cl)ccc2sc(NC(=O)CN3C(=O)c4ccccc4C3=O)nc12 | 64*[inhibitor] | 76 | -9 | 0 | -1 | 1 | 98 | 6 | 98
COc1ccc(C(CCN2CCN(c3ccccc3)CC2)c2c(O)cc(OC)cc2OC)cc1 (stereo not given) | 98 | 135* | 8 | -1 | 0 | -1 | 140 | 20 | 107
COC(=O)c1cccc2c1-c1ccccc1/C2=N\NC(N)=O | 104 | 102 | 2 | 22 | 13 | -22 | x | x | x
COc1cc(/C=N/N2CCOCC2)ccc1OC(=O)c1ccco1 | 49*[inhibitor] | 52 | -17 | 0 | 0 | -2 | 95 | -7 | 98
O=C1CC2c3ccccc3C1C1C(=O)N(CCO)C(=O)C21 (stereo not given) | 101 | 100 | 1 | -1 | 0 | 3 | x | x | x
COc1ccc(-c2cc(Cl)cc3c(=O)c4ccccc4n(C)c23)cc1F | 94 | 66*[inhibitor] | -6 | 1 | -1 | 1 | 75 | -16 | 96
Nc1nc(NCC2CCCO2)nc(Nc2ccc(Cl)cc2)c1[N+](=O)[O-] (stereo not given) | 110 | 109 | 11 | 3 | 3 | -2 | x | x | x
C[n+]1cn(CC(O)COCc2ccccc2)c2ccccc21 (stereo not given) | x | x | x | 1 | 0 | 3 | x | x | x
COc1ccc(NC(=O)c2cccc(N3C(=O)NC4CC3(C)Oc3ccccc34)c2)cc1 (stereo not given) | 133* | 122 | 8 | -22 | -2 | 3 | 99 | 1 | 99
CCn1cc([N+](=O)[O-])c(=O)c2cc(F)c(N3CCOCC3)cc21 | 99 | 98 | -2 | 6 | -1 | -6 | x | x | x
C#CCOCCOCCOCCNc1nc(N2CCN(C(=O)[C@H]([C@@H](C)CC)n3cc([C@@H](N)CC(C)C)nn3)CC2)nc(N2CCN(C(=O)[C@H](Cc3cc4ccccc4[nH]3)n3cc([C@@H](N)Cc4ccc(O)cc4)nn3)CC2)n1 | 115 | 270* | 128* | 1 | -2 | -2 | 226* | 68 | 108
N#Cc1ccc(CSc2ccc(S(=O)(=O)N3CCCC3)cn2)cc1 | x | x | x | 1 | 0 | x | x | x | x

Assay outcomes deposited in PubChem by several laboratories.
